Four compounds from publication PMC3979583 (ACS medicinal chemistry letters, 2013) can be followed below.

Read-outs that look alike come from different tables or passages of the source.

Holding throughout (assay type): cell-based
The target of series [1] is human CB2 receptors (Homo sapiens, UniProt P34972).
A short description of series [2]: cytotoxicity assay. The note with it: 5 μM.
Series [3] concerns osteoclast (OCL) formation. Nature of the series: osteoclast. The note with it: mouse bone marrow mononuclear cells, RANKL plus MCSF. The essentials: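 Test compound was given at concentrations including 0.1, 1 and 5 μM, alongside a vehicle control. The read-out was inhibition of osteoclastogenesis, expressed as percent suppression of osteoclast formation. Each experiment was run in triplicate, and data were reported as means ± standard deviation.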

Chain of human CB2 receptors (P34972 whole entry): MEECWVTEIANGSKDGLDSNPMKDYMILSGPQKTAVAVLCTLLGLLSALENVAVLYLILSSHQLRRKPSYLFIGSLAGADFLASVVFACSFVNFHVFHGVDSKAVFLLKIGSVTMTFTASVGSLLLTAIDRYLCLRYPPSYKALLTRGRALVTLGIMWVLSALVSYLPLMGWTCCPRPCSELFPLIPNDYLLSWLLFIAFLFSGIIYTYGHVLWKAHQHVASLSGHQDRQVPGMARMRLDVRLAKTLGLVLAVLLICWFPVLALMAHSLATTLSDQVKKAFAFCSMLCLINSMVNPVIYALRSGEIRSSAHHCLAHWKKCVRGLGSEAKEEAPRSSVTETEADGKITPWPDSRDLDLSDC

Regarding `CCN(CC)c1ccc(CN(c2ccccc2)S(=O)(=O)c2ccc(C)cc2)cc1` [Compound 34], in series [1], the “functional behaviour at CB2 receptor” value is reported as “behaved as CB2 receptor inverse agonists”. For the same compound, in series [2], the cytotoxic effects result was “without showing any cytotoxic effects”. Also, the “inhibition of osteoclastogenesis (in words)” value (from here on “inhibition”) in series [3] is reported as “great inhibition of osteoclastogenesis”.

As to `CCN(CC)c1ccc(CN(c2ccccc2)S(=O)(=O)c2ccc(OC)cc2)cc1` [Compound 39], the “functional behaviour at CB2 receptor” value in series [1] (based on LANCE signal change) is “behaved as CB2 receptor inverse agonists”. In series [3], the “inhibition” value is “great inhibition of osteoclastogenesis”.

Consider `CCN(CC)c1ccc(CN(c2ncc(C)s2)S(=O)(=O)c2ccc(OC)cc2)cc1` [Compound 45], for which, in series [1] (based on LANCE signal change), the “functional behaviour at CB2 receptor” value is “behaved as CB2 receptor inverse agonists”. Moreover, the “inhibition” value in series [3] is recorded as “great inhibition of osteoclastogenesis”.

As to `COc1ccc(S(=O)(=O)N(Cc2ccc(N3CCCCC3)cc2)c2ccccc2)cc1` [Compound 47], in series [1] (based on LANCE signal change), the “functional behaviour at CB2 receptor” value was “behaved as CB2 receptor inverse agonists”.
